The results in this text go back to ChEMBL document CHEMBL5331142, “Novel 1,4-Dihydropyridines as Specific Binders and Activators of SIRT3 Impair Cell Viability and Clonogenicity and Downregulate Hypoxia-Induced Targets in Cancer Cells” (J Med Chem, 2023).

Activity calls are given as the source filed them. The calls are words filed in the database; no cut-off is given here.

Assay [1] has as its system MDA-MB-231. As to the kind of experiment: Downregulation of MMP9 gene expression in human MDA-MB-231 cells at 50 uM incubated for 48 hrs under hypoxia condition by qRT-PCR analysis. The assay is classed as functional, cell-based. Summed up:
(§1)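 MDA-MB-231 cells pretreated with 200 μM CoCl2 to induce hypoxia, then exposed to 50 μM compound for 48 h with CoCl2 maintained. qRT-PCR by the 2(−ΔCt) method vs DMSO control, mean ± SEM. Four independent experiments.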

Assay [2] has as its system CAL-62. Put plainly: Inhibition of clonogenicity in human CAL-62 cells at 50 uM incubated for 24 to 48 hrs under hypoxia condition by crystal violet staining based assay. The assay is classed as functional. To be noted: time 24-48 hrs. An outline of the steps:
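CAL-62 cells at 80–90% confluence treated with 50 μM compound for 24 or 48 h, in normoxia or with 200 μM CoCl2 (hypoxia). 500 cells replated per 100 mm dish and grown about 7 days. Colonies fixed in 4% formaldehyde, stained with 0.5% crystal violet, and counted.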

Assay [3] concerns MDA-MB-231. Put plainly: Downregulation of COLLAGEN gene expression in human MDA-MB-231 cells at 50 uM incubated for 48 hrs under hypoxia condition by qRT-PCR analysis. Type of assay: functional, cell-based. Summed up: as §1
The test system of assay [4] is MDA-MB-231. Put plainly: Inhibition of cell migration in human MDA-MB-231 cells at 50 uM incubated for 48 hrs by scratch assay. Type of assay: functional. An outline of the steps:
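Confluent MDA-MB-231 monolayer shifted to serum-depleted medium and scratched with a pipette tip. Treated with 50 μM compound for 48 h, DMSO as control. Migration imaged by phase contrast at two time points and quantified. Mean ± SEM of three independent experiments.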

The test system of assay [5] is MDA-MB-231. Put plainly: Downregulation of MMP9 gene expression in human MDA-MB-231 cells at 50 uM incubated for 48 hrs by qRT-PCR analysis. Type of assay: functional, cell-based. An outline of the steps:
(§2)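 MDA-MB-231 cells treated with 50 μM compound for 48 h under normoxia, DMSO vehicle control. qRT-PCR quantified by the 2(−ΔCt) method as fold of control, mean ± SEM. Three independent experiments.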

In assay [6] the target is T1, NAD-dependent protein deacetylase sirtuin-3, mitochondrial (Homo sapiens) (UniProt Q9NTG7).
T1 sequence (whole entry): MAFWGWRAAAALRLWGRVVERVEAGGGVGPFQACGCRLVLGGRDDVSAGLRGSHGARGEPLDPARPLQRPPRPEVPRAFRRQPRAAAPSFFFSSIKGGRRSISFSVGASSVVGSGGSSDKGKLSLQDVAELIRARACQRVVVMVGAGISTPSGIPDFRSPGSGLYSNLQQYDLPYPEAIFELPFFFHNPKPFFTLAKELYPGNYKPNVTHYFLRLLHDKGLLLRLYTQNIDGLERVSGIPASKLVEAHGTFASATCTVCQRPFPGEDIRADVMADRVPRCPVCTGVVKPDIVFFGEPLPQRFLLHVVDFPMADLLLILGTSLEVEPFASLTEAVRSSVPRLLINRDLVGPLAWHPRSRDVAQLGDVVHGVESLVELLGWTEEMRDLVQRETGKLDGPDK
Put plainly: Activation of human SIRT3 overexpressing in human CAL-62 cells assessed as increase in acK68-MnSOD deacetylation level at 50 uM incubated for 4 hrs by Western blot analysis assay. The assay is classed as cell-based. The conditions noted are these: filed as activator. Summed up: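 CAL-62 or MDA-MB-231 cells treated 4 h at 50 μM. Lysed in Tris/NaCl/EDTA/Triton buffer with protease and phosphatase inhibitors. 15 or 50 μg protein resolved by SDS-PAGE, immunoblotted for acK68- or acK122-MnSOD and total MnSOD, ECL detection. Densitometric acetyl/total ratio. SIRT3 inhibitor 3-TYP (1 μM) used as control.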

The test system of assay [7] is MDA-MB-231. As to the kind of experiment: Downregulation of SNAIL gene expression in human MDA-MB-231 cells at 50 uM incubated for 48 hrs under hypoxia condition by qRT-PCR analysis. Type of assay: functional, cell-based. Summed up: as §1
Assay [8] concerns CAL-62. As to the kind of experiment: Inhibition of clonogenicity in human CAL-62 cells incubated for 48 hrs under hypoxia condition by crystal violet staining based assay. To be noted: CAL-62, 48 h. The assay is classed as functional, cell-based. Summed up:
(§3)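 Dose range 1–50 μM for 48 h under CoCl2 (200 μM) hypoxia. 500 surviving cells replated and grown about 7 days (CAL-62) or 10 days (MDA-MB-231). Crystal violet colony counts used to derive IC50/EC50. Three independent experiments.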

The subject of assay [9] is MDA-MB-231. As to the kind of experiment: Downregulation of SNAIL gene expression in human MDA-MB-231 cells at 50 uM incubated for 48 hrs by qRT-PCR analysis. The assay is classed as functional, cell-based. Summed up:
as §2

Assay [10] concerns the target T2, NAD-dependent protein deacetylase sirtuin-1 (Homo sapiens) (UniProt Q96EB6).
T2 sequence (whole entry): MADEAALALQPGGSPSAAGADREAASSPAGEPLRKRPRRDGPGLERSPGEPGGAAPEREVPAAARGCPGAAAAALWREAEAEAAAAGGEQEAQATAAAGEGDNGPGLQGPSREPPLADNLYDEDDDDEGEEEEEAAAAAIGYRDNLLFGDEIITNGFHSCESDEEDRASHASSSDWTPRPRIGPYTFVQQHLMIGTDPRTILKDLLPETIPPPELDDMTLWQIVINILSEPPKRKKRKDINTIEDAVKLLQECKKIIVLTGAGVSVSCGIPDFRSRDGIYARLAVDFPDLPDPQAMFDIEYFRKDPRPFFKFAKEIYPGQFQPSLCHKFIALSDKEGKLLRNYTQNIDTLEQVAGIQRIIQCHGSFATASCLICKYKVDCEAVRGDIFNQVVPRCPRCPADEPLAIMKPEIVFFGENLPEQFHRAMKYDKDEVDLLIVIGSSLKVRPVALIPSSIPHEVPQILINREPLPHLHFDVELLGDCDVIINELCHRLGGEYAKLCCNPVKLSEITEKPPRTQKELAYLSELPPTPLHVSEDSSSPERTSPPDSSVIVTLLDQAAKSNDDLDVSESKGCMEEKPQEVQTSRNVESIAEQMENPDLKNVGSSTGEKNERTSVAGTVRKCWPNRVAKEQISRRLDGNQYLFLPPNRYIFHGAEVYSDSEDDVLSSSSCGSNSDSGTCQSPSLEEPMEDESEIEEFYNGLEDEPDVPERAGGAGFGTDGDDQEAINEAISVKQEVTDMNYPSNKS
Put plainly: Activation of N-terminal his-tagged human SIRT1 expressed in Escherichia coli at 10 uM using p53-acK381 as substrate in presence of NAD+ by NADH oxidation-coupled enzymatic assay. Summed up: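 Coupled PncA/GDH deacylation assay following NADPH oxidation to NADP+. 1.5 μM sirtuin, 50 μM substrate peptide, 100 μM NAD+, compound at 10 μM, 5% final DMSO. Isoform-specific physiological substrates: p53-acK381 (SIRT1), […] (SIRT2), ACS2-acK642 (SIRT3), CPS1-succK537 (SIRT5). Sirtuins expressed in E. coli, Ni-NTA purified, tag cleaved, then size-exclusion chromatography.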

The test system of assay [11] is MDA-MB-231. Put plainly: Inhibition of clonogenicity in human MDA-MB-231 cells incubated for 48 hrs under hypoxia condition by crystal violet staining based assay. The assay is classed as functional, cell-based. To be noted: MDA-MB-231, 48 h. Summed up: as §3
Assay [12] relates to MDA-MB-231. Put plainly: Downregulation of SLUG gene expression in human MDA-MB-231 cells at 50 uM incubated for 48 hrs by qRT-PCR analysis. Type of assay: functional, cell-based. An outline of the steps: as §2

Take `CCOC(=O)C1=CN(C(=O)c2cc(OC)cc(OC)c2)C=C(C(=O)OCC)C1c1ccccc1`: the outcome in assay [1], in assay [3], in assay [5], in [6], in assay [7] and in [9] was Active. In addition, the inhibition at 50 µM in assay [2] is 68%; in [4] it was greater than 75%. Also, the IC50 in assay [8] is 5.43 µM; in assay [11], 3.19 µM. For the same compound, the outcome in assay [10] and in [12] was inactive.
As to `CCOC(=O)C1=CN(C(=O)c2ccc(OC)c(OC)c2)C=C(C(=O)OCC)C1c1ccccc1`, the result in assay [1], in assay [3], in assay [5], in [7] and in assay [9] was Active. For the same compound, in [10], the outcome was inactive.
